T1: 2-dehydro-3-deoxy-6-phosphogalactonate aldolase (Escherichia coli (strain K12)), Q6BF16 [V154A]
T1 sequence (whole entry): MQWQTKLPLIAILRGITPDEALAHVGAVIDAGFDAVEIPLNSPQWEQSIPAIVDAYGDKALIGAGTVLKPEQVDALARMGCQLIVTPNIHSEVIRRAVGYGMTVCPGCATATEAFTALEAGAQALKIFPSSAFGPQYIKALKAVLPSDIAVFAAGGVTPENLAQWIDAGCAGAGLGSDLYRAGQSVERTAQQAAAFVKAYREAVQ

T2: KHG/KDPG aldolase (Escherichia coli (strain K12)), P0A955 [T161V]
T2 sequence (whole entry): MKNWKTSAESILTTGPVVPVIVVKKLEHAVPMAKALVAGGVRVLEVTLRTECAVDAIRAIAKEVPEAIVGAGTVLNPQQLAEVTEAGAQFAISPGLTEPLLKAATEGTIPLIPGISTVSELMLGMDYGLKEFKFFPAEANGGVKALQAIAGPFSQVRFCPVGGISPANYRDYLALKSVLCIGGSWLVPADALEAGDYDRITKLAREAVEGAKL

T3: 2-dehydro-3-deoxy-6-phosphogalactonate aldolase (Escherichia coli (strain K12)), Q6BF16 [V154T]
T3 sequence (whole entry): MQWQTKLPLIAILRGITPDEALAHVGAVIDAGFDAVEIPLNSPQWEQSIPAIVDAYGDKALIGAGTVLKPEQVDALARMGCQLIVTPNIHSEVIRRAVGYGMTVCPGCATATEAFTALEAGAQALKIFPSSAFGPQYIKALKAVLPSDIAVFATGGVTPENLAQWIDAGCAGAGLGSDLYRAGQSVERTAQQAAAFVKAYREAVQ

T4: KHG/KDPG aldolase (Escherichia coli (strain K12)), P0A955 [T161A]
T4 sequence (whole entry): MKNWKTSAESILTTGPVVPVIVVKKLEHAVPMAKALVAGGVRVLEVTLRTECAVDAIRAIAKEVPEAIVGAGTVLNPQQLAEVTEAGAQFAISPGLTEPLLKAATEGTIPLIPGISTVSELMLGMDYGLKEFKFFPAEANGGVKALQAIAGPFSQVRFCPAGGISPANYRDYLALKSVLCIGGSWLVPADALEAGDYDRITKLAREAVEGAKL


How the values were obtained:
[1] = system: T1, 2-dehydro-3-deoxy-6-phosphogalactonate aldolase (Escherichia coli (strain K12)), Q6BF16 [V154A]; assay: Ratio of kcat to Km for Escherichia coli KDPGal aldolase V154A mutant
Procedure, shortened: (§1)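 V154A or V154T KDPGal aldolase was made by Quikchange and expressed in DF71 (eda–) cells, with 1 mM IPTG induction at 25 °C for 16 h. It was nickel-affinity purified. Retro-aldol cleavage of KDPGal (0.2×–5× KM) was coupled to L-lactate dehydrogenase (105 U) in 20 mM HEPES pH 7.0 with 0.42 mM NADH. Aldolase was added last, and A340 loss was read over 5 min. Kinetic constants came from Michaelis–Menten fits of initial rates.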

Escherichia coli [2] = assay: Ratio of kcat to Km of Escherichia coli KDPG aldolase
Procedure, shortened: (§2)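 Wild-type KDPG aldolase activity toward KDPG (0.2×–5× KM) was read through a coupled L-lactate dehydrogenase system: 20 mM HEPES pH 7.0, 0.42 mM NADH, 105 U LDH. Aldolase was added to start the reaction, NADH loss was followed at 340 nm for 5 min, and Michaelis–Menten fits gave the parameters.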

Escherichia coli [3] = assay: Activity of Escherichia coli KDPG aldolase; procedure, shortened: as §2
[4] = system: T2, KHG/KDPG aldolase (Escherichia coli (strain K12)), P0A955 [T161V]; assay: Ratio of kcat to Km of Escherichia coli KDPG aldolase T161V mutant
Procedure, shortened: (§3)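 KDPG aldolase T161A or T161V mutants were expressed from the pET plasmid in DF71 (eda–) cells, induced with 1 mM IPTG at 25 °C for 16 h, and purified on nickel resin. Assays used 20 mM HEPES pH 7.0, 0.42 mM NADH, KDPG at 0.2×–5× KM and 105 U rabbit-muscle L-lactate dehydrogenase, started with enzyme. A340 was monitored for 5 min, and initial velocities were fitted to Michaelis–Menten.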

Escherichia coli [5] = assay: Activity of Escherichia coli KDPGal aldolase
Procedure, shortened: (§4)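 The enzyme started a coupled L-lactate dehydrogenase assay in 20 mM HEPES pH 7.0 with 0.42 mM NADH, KDPGal at 0.2×–5× KM and 105 U LDH. The A340 decrease was followed for 5 min. Initial slopes were fitted to Michaelis–Menten.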

[6] = system: T3, 2-dehydro-3-deoxy-6-phosphogalactonate aldolase (Escherichia coli (strain K12)), Q6BF16 [V154T]; assay: Ratio of kcat to Km for Escherichia coli KDPGal aldolase V154T mutant; procedure, shortened: as §1
[7] = system: T4, KHG/KDPG aldolase (Escherichia coli (strain K12)), P0A955 [T161A]; assay: Ratio of kcat to Km of Escherichia coli KDPG aldolase T161A mutant; procedure, shortened: as §3
Escherichia coli [8] = assay: Ratio of kcat to Km for Escherichia coli KDPGal aldolase; procedure, shortened: as §4
[9] = substrate: O=C(O)C(=O)C[C@H](O)[C@@H](O)COP(=O)(O)O; assay: (§5) Activity of Escherichia coli KDPGal aldolase V154T mutant; procedure, shortened: as §1
[10] = substrate: O=C(O)C(=O)C[C@H](O)[C@H](O)COP(=O)(O)O; assay: as §5; procedure, shortened: as §1
[11] = substrate: O=C(O)C(=O)C[C@H](O)[C@@H](O)COP(=O)(O)O; assay: (§6) Activity of Escherichia coli KDPGal aldolase V154A mutant; procedure, shortened: as §1
[12] = substrate: O=C(O)C(=O)C[C@H](O)[C@H](O)COP(=O)(O)O; assay: as §6; procedure, shortened: as §1

Row | Ratio [1] [mM⁻¹ s⁻¹] | Ratio (Escherichia coli [2]) [mM⁻¹ s⁻¹] | Km (Escherichia coli [3]) [µM] | kcat (Escherichia coli [3]) [s⁻¹] | Ratio [4] [mM⁻¹ s⁻¹] | Km (Escherichia coli [5]) [µM] | kcat (Escherichia coli [5]) [s⁻¹] | Ratio [6] [mM⁻¹ s⁻¹] | Ratio [7] [mM⁻¹ s⁻¹] | Ratio (Escherichia coli [8]) [mM⁻¹ s⁻¹] | Molecule | Km [9] [µM] | kcat [9] [s⁻¹] | Km [10] [µM] | kcat [10] [s⁻¹] | Km [11] [µM] | kcat [11] [s⁻¹] | Km [12] [µM] | kcat [12] [s⁻¹]
1 | 1.3 | 2.8 | 600 | 1.7 | 0.1 | 200 | 3.8 | 0.7 | 5 | 19 | O=C(O)C(=O)C[C@H](O)[C@@H](O)COP(=O)(O)O |  |  |  |  |  |  |  | 
2 | 0.02 | 800 | 100 | 80 | 0.07 | 1300 | 1.4 | 0.1 | 58 | 1.1 | O=C(O)C(=O)C[C@H](O)[C@H](O)COP(=O)(O)O |  |  |  |  |  |  |  | 
3 |  |  |  |  |  |  |  |  |  |  | 2-dehydro-3-deoxy-6-phosphogalactonate aldolase (Escherichia coli (strain K12)), Q6BF16 V154T (protein) MQWQTKLPLIAILRGITPDEALAHVGAVIDAGFDAVEIPLNSPQWEQSIPAIVDAYGDKALIGAGTVLKPEQVDALARMGCQLIVTPNIHSEVIRRAVGYGMTVCPGCATATEAFTALEAGAQALKIFPSSAFGPQYIKALKAVLPSDIAVFATGGVTPENLAQWIDAGCAGAGLGSDLYRAGQSVERTAQQAAAFVKAYREAVQ | 300 | 0.2 | 90 | 0.01 |  |  |  | 
4 |  |  |  |  |  |  |  |  |  |  | 2-dehydro-3-deoxy-6-phosphogalactonate aldolase (Escherichia coli (strain K12)), Q6BF16 V154A (protein) MQWQTKLPLIAILRGITPDEALAHVGAVIDAGFDAVEIPLNSPQWEQSIPAIVDAYGDKALIGAGTVLKPEQVDALARMGCQLIVTPNIHSEVIRRAVGYGMTVCPGCATATEAFTALEAGAQALKIFPSSAFGPQYIKALKAVLPSDIAVFAAGGVTPENLAQWIDAGCAGAGLGSDLYRAGQSVERTAQQAAAFVKAYREAVQ |  |  |  |  | 400 | 0.5 | 300 | 0.007

From ChEMBL document CHEMBL1142378, “Characterization and crystal structure of Escherichia coli KDPGal aldolase” (Bioorg Med Chem, 2008)
